{"source": "ChEMBL document CHEMBL1121475", "about": "“Inhibitors of indoleethylamine N-methyltransferase. Derivatives of 3-methyl-2-thiazolidinimine. In vitro, in vivo, and metabolic studies” (J Med Chem, 1980)", "key": {"[1]": {"system": "Oryctolagus cuniculus", "assay": "Radioactivity measurements were performed following oral administration of the 100 mg/kg in rabbit 5 after 2 hr brain", "type": "ADME, organism-based", "parameters": "dose 100 mg/kg, route oral", "settings": "in vivo", "method_in_brief": "(§1)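 Male rabbits (900-1060 g) received [14C]-labelled parent amide, 100 mg/kg (251.7 dpm/μg, pH about 4.5), by gavage. At 2 or 6 h they were killed by air injection into the ear vein. Blood was drawn by cardiac puncture; brain and lung were homogenized in water (1 g = 10 mL). Radioactivity is expressed as μg equivalents of parent per g or mL.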"}, "[2]": {"system": "Oryctolagus cuniculus", "assay": "100 mg/kg of [14C]- radiolabeled compound was orally administered in rabbit1, and radioactivity content in urine was estimated at 0-2 hr", "settings": "rabbit, in vivo, po"}, "[3]": {"system": "Oryctolagus cuniculus", "assay": "Evaluation of formation of 3-Methyl-thiazolidin-2-ylideneamine from the radiolabeled compound, orally administered, from rabbit 2,4 liver was analyzed by Gas-liquid chromatographic analysis", "type": "ADME, organism-based", "settings": "in vivo, po", "method_in_brief": "(§2)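 Rabbit 2 was gavaged twice with [14C]-labelled parent amide, 100 mg/kg each dose (204.6 dpm/μg), 2 h apart, and killed 2 h after the second dose. Urine (0-4 h), blood, liver, lung and kidney were taken. The metabolite was measured by GLC of trimethylsilyl derivatives (3% OV-210, 95 °C, internal standard 3-ethyl-2-thiazolidinimine). Values are % of radioactivity as metabolite, mean of two determinations.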"}, "[4]": {"system": "Oryctolagus cuniculus", "assay": "100 mg/kg of [14C]- radiolabeled compound was orally administered in rabbit3, and radioactivity content in urine was estimated at total hours", "settings": "rabbit, in vivo, po"}, "[5]": {"system": "Oryctolagus cuniculus", "assay": "Radioactivity measurements were performed following oral administration of the 100 mg/kg in rabbit 5 after 2 hr in plasma", "type": "ADME, organism-based", "parameters": "dose 100 mg/kg, route oral", "settings": "in vivo", "method_in_brief": "as §1"}, "[6]": {"system": "Oryctolagus cuniculus", "assay": "Evaluation of formation of 3-Methyl-thiazolidin-2-ylideneamine from the radiolabeled compound, orally administered, from rabbit 2,4 lung was analyzed by Gas-liquid chromatographic analysis", "type": "ADME, organism-based", "settings": "in vivo, po", "method_in_brief": "as §2"}, "[7]": {"system": "Oryctolagus cuniculus", "assay": "Percent of 3-Methyl-thiazolidin-2-ylideneamine as administered dose was reported in rabbit 3 by Gas-liquid chromatographic analysis", "type": "ADME, organism-based", "settings": "in vivo", "method_in_brief": "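Rabbits 3 (single 100 mg/kg) and 4 (two 100 mg/kg doses 2 h apart) were gavaged with [14C]-labelled parent amide (204.6 dpm/μg). They were not killed; urine was collected 0-24 h. The metabolite was quantified by GLC of trimethylsilylated extracts against an internal-standard peak-height-ratio curve. Results are given as % of urinary radioactivity or % of administered dose, mean of two determinations.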"}, "[8]": {"system": "Oryctolagus cuniculus", "assay": "Evaluation of formation of 3-Methyl-thiazolidin-2-ylideneamine from the radiolabeled compound, orally administered, from rabbit 2,4 kidney was analyzed by Gas-liquid chromatographic analysis", "type": "ADME, organism-based", "settings": "in vivo, po", "method_in_brief": "as §2"}, "[9]": {"system": "Oryctolagus cuniculus", "assay": "Evaluation of formation of 3-Methyl-thiazolidin-2-ylideneamine from the radiolabeled compound, orally administered, from rabbit 1,2 liver was analyzed by Gas-liquid chromatographic analysis", "type": "ADME, organism-based", "settings": "in vivo, po", "method_in_brief": "(§3)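 Rabbit 1 was given [14C]-labelled parent amide, 100 mg/kg (204.6 dpm/μg), orally by gavage and killed 2 h later. Urine (0-2 h), blood, liver, lung and kidney were collected. Samples were extracted, trimethylsilylated with BSA/pyridine at 70 °C for 12-16 h, and run by GLC on 3% OV-210 at 95 °C against the internal standard 3-ethyl-2-thiazolidinimine. Output is % of radioactivity present as the metabolite, mean of two determinations.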"}, "[10]": {"system": "Oryctolagus cuniculus", "assay": "200 mg/kg of [14C]- radiolabeled compound was intravenously (gavage) injected in rabbit4, and radioactivity content in feces was estimated at total hours", "type": "ADME, organism-based", "settings": "rabbit, in vivo, po, in the assay text read “orally (gavage) administered” for “intravenously (gavage) injected”", "method_in_brief": "(§4)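 Rabbit given two 100 mg/kg gavage doses of [14C]-labelled drug, 2 h apart, 204.6 dpm/μg, 6.66 mg/mL in water/0.1 N HCl. Rabbit 2 was killed 2 h after the last dose and liver, lung, kidney and plasma taken (μg equivalents/g; tissue:plasma ratio). Rabbit 4 gave urine over 0-4, 0-24, 24-48 and 48-72 h and feces over 0-48 h, as % of dose.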"}, "[11]": {"system": "Indolethylamine N-methyltransferase (Oryctolagus cuniculus)", "assay": "In vivo evaluation of specific activity against rabbit lung Indoleethylamine-N-methyltransferase at oral dose of 25 mg/kg"}, "[12]": {"system": "Oryctolagus cuniculus", "assay": "200 mg/kg of [14C]- radiolabeled compound was intravenously (gavage) injected in rabbit4, and radioactivity content in feces was estimated at 0-48 hr", "type": "ADME, organism-based", "settings": "rabbit, in vivo, po, in the assay text read “orally (gavage) administered” for “intravenously (gavage) injected”", "method_in_brief": "as §4"}, "[13]": {"system": "Oryctolagus cuniculus", "assay": "Evaluation of formation of 3-Methyl-thiazolidin-2-ylideneamine from the radiolabeled compound, orally administered, from rabbit 2,4 plasma was analyzed by Gas-liquid chromatographic analysis", "type": "ADME, organism-based", "settings": "in vivo, po", "method_in_brief": "as §2"}, "[14]": {"system": "Oryctolagus cuniculus", "assay": "200 mg/kg of [14C]- radiolabeled compound was orally administered in rabbit4, and radioactivity content in urine was estimated at 24-48 h", "settings": "rabbit, in vivo, po"}, "[15]": {"system": "Oryctolagus cuniculus", "assay": "100 mg/kg of [14C]- radiolabeled compound was orally (gavage) administered in rabbit 1, and radioactivity content in lung was estimated", "settings": "in vivo, po"}, "[16]": {"system": "Oryctolagus cuniculus", "assay": "200 mg/kg of [14C]- radiolabeled compound was orally administered in rabbit4, and radioactivity content in urine was estimated at total hours", "settings": "rabbit, in vivo, po"}, "[17]": {"system": "Oryctolagus cuniculus", "assay": "Evaluation of formation of 3-Methyl-thiazolidin-2-ylideneamine from the radiolabeled compound, orally administered, from rabbit 1,2 plasma was analyzed by Gas-liquid chromatographic analysis", "type": "ADME, organism-based", "settings": "in vivo, po", "method_in_brief": "as §3"}, "[18]": {"system": "Oryctolagus cuniculus", "assay": "Evaluation of formation of 3-Methyl-thiazolidin-2-ylideneamine from the radiolabeled compound, orally administered, from rabbit 1 urine was analyzed at 0-2 hr by Gas-liquid chromatographic analysis", "settings": "in vivo, po"}, "[19]": {"system": "Indolethylamine N-methyltransferase (Oryctolagus cuniculus)", "assay": "Compound tested for inhibitory activity against rabbit lung Indoleethylamine-N-methyltransferase at 5 mg/kg intravenously*p< 0.05"}, "[20]": {"system": "Oryctolagus cuniculus", "assay": "200 mg/kg of [14C]- radiolabeled compound was orally administered in rabbit4, and radioactivity content in urine was estimated at 48-72 h", "settings": "rabbit, in vivo, po"}, "[21]": {"system": "Oryctolagus cuniculus", "assay": "100 mg/kg of [14C]- radiolabeled compound was orally (gavage) administered in rabbit3, and radioactivity content in urine was estimated at 24-48 h", "settings": "rabbit, in vivo, po"}, "[22]": {"system": "Oryctolagus cuniculus", "assay": "100 mg/kg of [14C]- radiolabeled compound was orally (gavage) injected in rabbit 1 lung, and radioactivity content in feces was estimated at", "type": "ADME, organism-based", "settings": "in vivo, po", "method_in_brief": "(§5)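 Rabbit given 100 mg/kg [14C]-labelled drug by gavage, 204.6 dpm/μg, in water/0.1 N HCl at 6.66 mg/mL. Rabbit 1 was killed at 2 h and liver, lung, kidney and blood taken; tissue values are μg equivalents/g and tissue:plasma ratio. Rabbit 3 was kept for urine (0-24, 24-48, 48-72 h) and feces (0-48 h), expressed as % of dose.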"}, "[23]": {"system": "Oryctolagus cuniculus", "assay": "200 mg/kg of [14C]- radiolabeled compound was orally administered in rabbit4, and radioactivity content in urine was estimated at", "settings": "rabbit, in vivo, po"}, "[24]": {"system": "Oryctolagus cuniculus", "assay": "100 mg/kg of [14C]- radiolabeled compound was orally (gavage) injected in rabbit, and radioactivity content in feces was estimated", "type": "ADME, organism-based", "settings": "in vivo, po", "method_in_brief": "as §5"}}, "note": "Several values for one entry are separate records, joined by “and”; a condition that tells them apart may be missing. Equal values may be shown once."}
{"smiles": "CN1CCS/C1=N\\C(=O)CCC(=O)/N=C1/SCCN1C", "values": [{"measurement": "Radioactivity level", "setting": "[1]", "result": 17.8, "unit": "µg/g"}, {"measurement": "Administered dose", "setting": "[2]", "result": 48.8, "unit": "%"}, {"measurement": "Radioactivity", "setting": "[3]", "result": 34.4, "unit": "%"}, {"measurement": "Administered dose", "setting": "[4]", "result": 86.9, "unit": "%"}, {"measurement": "Radioactivity level", "setting": "[5]", "result": 14.2, "unit": "µg/mL"}, {"measurement": "Radioactivity", "setting": "[6]", "result": 75.4, "unit": "%"}, {"measurement": "Administered dose", "setting": "[7]", "result": 41.2, "unit": "%"}, {"measurement": "Radioactivity", "setting": "[8]", "result": 65.3, "unit": "%"}, {"measurement": "Radioactivity", "setting": "[9]", "result": 37.9, "unit": "%"}, {"measurement": "Administered dose", "setting": "[10]", "result": 94, "unit": "%"}, {"measurement": "Specific activity", "setting": "[11]", "result": 14100, "unit": "dpm"}, {"measurement": "Administered dose", "setting": "[12]", "result": 6, "unit": "%"}, {"measurement": "Radioactivity", "setting": "[13]", "result": 48.9, "unit": "%"}, {"measurement": "Administered dose", "setting": "[14]", "result": 0.8, "unit": "%"}, {"measurement": "Radioactivity concentration", "setting": "[15]", "result": 36.3, "unit": "µg/g"}, {"measurement": "Administered dose", "setting": "[16]", "result": 88, "unit": "%"}, {"measurement": "Radioactivity", "setting": "[17]", "result": 26.5, "unit": "%"}, {"measurement": "Percent of urinary radioactivity", "setting": "[18]", "result": 57.2, "unit": "%"}, {"measurement": "inhibition", "setting": "[19]", "result": 64, "unit": "%"}, {"measurement": "Administered dose", "setting": "[20]", "result": 0.1, "unit": "%"}, {"measurement": "Administered dose", "setting": "[21]", "result": 0.8, "unit": "%"}, {"measurement": "Tissue to plasma ratio", "setting": "[22]", "result": 1.5}, {"measurement": "Administered dose", "setting": "[23]", "result": 87.1, "unit": "%"}, {"measurement": "Administered dose", "setting": "[24]", "result": "9% and 1%"}]}
